Measured values from different studies.
Compare with care: the assays were run in different laboratories.
Effect on: enzyme activity
Action: inhibitor
PIK3CD: Phosphatidylinositol 4,5-bisphosphate 3-kinase catalytic subunit delta isoform (PIK3CD, Homo sapiens, UniProt O00329)
KIT: Mast/stem cell growth factor receptor Kit (KIT, Homo sapiens, UniProt P10721)

SMILES	target	assay	setting	IC50
O=C1Nc2ccccc2C1=Nc1cccc(Cl)c1	PIK3CD	ADP detection	–	83.7 nM
COc1ccccc1N1CCN(C(=O)c2cccc(S(=O)(=O)n3cncn3)c2)CC1	Prostaglandin reductase 2 (Homo sapiens, UniProt Q8N8N7)	–	lysate	176 nM
O=C1Nc2ccccc2/C1=N\c1ccc(Cl)cc1	PIK3CD	ADP detection	–	765 nM
Oc1ccc(-c2nc(-c3ccncc3)c(-c3ccc(F)cc3)[nH]2)cc1	Tau-tubulin kinase 1 (TTBK1, Homo sapiens, UniProt Q5TCY1)	–	–	25500 nM
COc1ccc(-c2cc(=O)c3cccc(Nc4ncc5cc(C(=O)N(C)C)n(C6CCCC6)c5n4)c3o2)cc1	PIK3CD	radiometric	–	> 10000 nM
C=CC(=O)Nc1cccc(Oc2nc(Nc3ccc(N4CCN(C)CC4)cc3)nc3ccoc23)c1	Tyrosine-protein kinase BTK (BTK, Homo sapiens, UniProt Q06187)	–	–	< 0.254 nM
CN(C)CCNC(=O)c1ccc(-c2nc3ccc4[nH]ncc4c3c3c2CCCCC3)cc1	KIT	–	–	990 nM
CN(C)C(=O)c1cc2cnc(Nc3ccc(-c4ccc5c(=O)cc(N6CCNCC6)oc5c4)cc3)nc2n1C1CCCC1	PIK3CD	radiometric	–	9500 nM
CN(C)CCNC(=O)c1ccc(-c2nc3ccc4[nH]ncc4c3c3c2CCCCC3)c(F)c1	KIT	–	–	249 nM
CN(C)C(=O)c1cc2cnc(Nc3ccc(-c4cccc5c(=O)cc(N6CCOCC6)oc45)cn3)nc2n1C1CCCC1	PIK3CD	radiometric	–	2390 nM
CC(C)c1cccc(C(C)C)c1N=C1C(=O)N(Cc2cccc(Cl)c2)c2ccccc21	PIK3CD	ADP detection	–	238 nM
CN(C)CCNC(=O)c1ccc(-c2nc3ccc4[nH]ncc4c3c3c2CCCC3)cc1	KIT	–	–	> 1000 nM
C=CCN1C(=O)C(=Nc2cccc(C)c2)c2ccccc21	PIK3CD	ADP detection	–	81.2 nM
CN(C)C(=O)c1cc2cnc(Nc3ccc(-c4cccc5c(=O)cc(N6CCNCC6)oc45)cc3)nc2n1C1CCCC1	PIK3CD	radiometric	–	2300 nM
CNC(=O)[C@H](Cc1c[nH]c2ccccc12)NC(=O)[C@@H](CC(=O)NO)CC(C)C	Matrix metalloproteinase-14 (MMP14, Homo sapiens, UniProt P50281)	–	–	1.37 nM
CCc1ccc(N=C2C(=O)Nc3ccccc32)cc1	PIK3CD	ADP detection	–	455 nM
CN1CCN(c2cc(=O)c3ccc(Nc4ncc5cc(C(=O)N(C)C)n(C6CCCC6)c5n4)cc3o2)CC1	PIK3CD	radiometric	–	> 10000 nM
Cc1ccc(CN2C(=O)C(=Nc3c(C(C)C)cccc3C(C)C)c3ccccc32)cc1	PIK3CD	ADP detection	–	233 nM
CN(C)C(=O)c1cc2cnc(Nc3ccc(-c4cccc5c(=O)cc(N6CCOCC6)oc45)c(F)c3)nc2n1C1CCCC1	PIK3CD	radiometric	–	40.5 nM
Cc1n[nH]c2ccc3nc(-c4ccc(C(=O)NCCN(C)C)cc4F)c4c(c3c12)CCCCC4	KIT	–	–	261 nM
